1 compound from ChEMBL document CHEMBL4038333, “Nonacidic Farnesoid X Receptor Modulators” (J Med Chem, 2017) can be followed below.

In series [1] the test system is HeLa. The series can be described thus: Selectivity ratio for human FXR expressed in human HeLa cells co-expressing BSEP over GAL4-tagged human PPARgamma ligand binding domain expressed in HEK293T cells. It is filed as cell-based.
The target in series [2] is T1, Bile acid receptor (Homo sapiens) (UniProt Q96RI1).
T1 sequence (whole entry): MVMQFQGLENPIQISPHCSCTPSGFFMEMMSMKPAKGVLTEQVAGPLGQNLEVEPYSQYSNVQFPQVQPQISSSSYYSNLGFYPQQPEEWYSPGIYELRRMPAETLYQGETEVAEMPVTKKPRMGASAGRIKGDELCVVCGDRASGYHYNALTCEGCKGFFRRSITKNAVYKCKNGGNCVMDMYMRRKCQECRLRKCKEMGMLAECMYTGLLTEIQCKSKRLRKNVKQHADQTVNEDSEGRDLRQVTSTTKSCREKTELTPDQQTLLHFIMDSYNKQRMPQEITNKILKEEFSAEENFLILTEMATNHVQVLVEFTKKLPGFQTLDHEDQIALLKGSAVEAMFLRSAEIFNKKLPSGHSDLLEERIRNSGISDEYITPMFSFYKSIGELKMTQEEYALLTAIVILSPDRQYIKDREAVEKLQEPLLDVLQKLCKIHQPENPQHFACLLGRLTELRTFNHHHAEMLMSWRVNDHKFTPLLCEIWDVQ
The series can be described thus: Modulation of FXR in human HepG2 cells assessed as induction of PPARalpha mRNA expression at 10 nM by qRT-PCR analysis. The format is cell-based. Summed up: (§1)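 HepG2 hepatocarcinoma cells were incubated with the compound at 10 nM. FXR target-gene mRNA was quantified by qRT-PCR (n = 3), with significance at p < 0.05, 0.01 and 0.001.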
Background: Quantitative PCR measures a nucleic acid by following its amplification.

Series [3] relates to HeLa. The series can be described thus: Selectivity ratio for human FXR expressed in human HeLa cells co-expressing BSEP over GAL4-tagged human PXR isoform 1 ligand binding domain (138 to 434 residues) expressed in HEK293T cells. It is filed as cell-based.
Series [4] deals with HeLa. Briefly: Selectivity ratio for human FXR expressed in human HeLa cells co-expressing BSEP over GAL4-tagged human PPARdelta ligand binding domain expressed in HEK293T cells. It is filed as cell-based.
A short description of series [5]: Aqueous solubility of compound. The format is physicochemical. To be noted: buffer.
The target in series [6] is Oxysterols receptor LXR-beta (Homo sapiens) (UniProt P55055). The series can be described thus: Transactivation of GAL4-tagged human LXRbeta ligand binding domain expressed in HEK293T cells at 1 uM after 12 to 14 hrs by dual-glo luciferase reporter gene assay. The format is cell-based. The following applies: HEK-293T. Summed up: (§2)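 Run as a selectivity screen against each listed receptor (14 nuclear receptors plus TGR5), in both agonist and antagonist modes. Test concentration was 1 µM, with n = 3.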
Sequence of Oxysterols receptor LXR-beta (Homo sapiens) (P55055 whole entry, the tested form may be a part): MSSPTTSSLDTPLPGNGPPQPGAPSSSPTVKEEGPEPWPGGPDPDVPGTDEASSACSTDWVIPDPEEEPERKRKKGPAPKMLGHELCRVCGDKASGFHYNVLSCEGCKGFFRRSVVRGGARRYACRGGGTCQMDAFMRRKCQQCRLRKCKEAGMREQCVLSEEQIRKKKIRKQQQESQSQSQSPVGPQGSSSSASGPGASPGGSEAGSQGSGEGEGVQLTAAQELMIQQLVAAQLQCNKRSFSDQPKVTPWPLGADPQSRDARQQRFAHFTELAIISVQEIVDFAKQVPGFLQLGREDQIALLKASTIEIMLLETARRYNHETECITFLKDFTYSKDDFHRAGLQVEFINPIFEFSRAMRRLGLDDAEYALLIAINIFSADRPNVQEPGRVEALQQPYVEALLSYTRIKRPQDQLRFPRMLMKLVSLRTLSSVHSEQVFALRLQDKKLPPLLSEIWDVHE

In series [7] the target is Vitamin D3 receptor (Homo sapiens) (UniProt P11473). The series can be described thus: Antagonist activity at GAL4-tagged human VDR isoform 1 ligand binding domain (119 to 427 residues) expressed in HEK293T cells at 1 uM after 12 to 14 hrs by dual-glo luciferase reporter gene assay. The format is cell-based. The following applies: HEK-293T. The procedure, abridged:
as §2
In general terms: A reporter such as luciferase makes a cellular process visible.

Series [8] concerns the target Retinoic acid receptor RXR-alpha (Homo sapiens) (UniProt P19793). Briefly: Antagonist activity at GAL4-tagged human RXRalpha ligand binding domain (225 to 462 residues) expressed in HEK293T cells at 1 uM after 12 to 14 hrs by dual-glo luciferase reporter gene assay. It is filed as cell-based. To be noted: HEK-293T. Summed up:
as §2

For series [9], the system named is HeLa. Briefly: Selectivity ratio for human FXR expressed in human HeLa cells co-expressing BSEP over GAL4-tagged human RARalpha1 ligand binding domain (177 to 462 residues) expressed in HEK293T cells. The format is cell-based.
Series [10] concerns the target T1, Bile acid receptor (Homo sapiens). The series can be described thus: Modulation of FXR in human HepG2 cells assessed as suppression of SREBP1c mRNA expression at 10 nM by qRT-PCR analysis. The format is cell-based. Summed up:
as §1

Series [11] deals with Peroxisome proliferator-activated receptor delta (Homo sapiens) (UniProt Q03181). The series can be described thus: Antagonist activity at GAL4-tagged human PPARdelta ligand binding domain expressed in HEK293T cells at 1 uM after 12 to 14 hrs by dual-glo luciferase reporter gene assay. The format is cell-based. To be noted: HEK-293T. The procedure, abridged:
as §2

For series [12], the target named is Retinoic acid receptor alpha (Homo sapiens) (UniProt P10276). The series can be described thus: Transactivation of GAL4-tagged human RARalpha1 ligand binding domain (177 to 462 residues) expressed in HEK293T cells at 1 uM after 12 to 14 hrs by dual-glo luciferase reporter gene assay. The format is cell-based. The following applies: HEK-293T. The procedure, abridged:
as §2

The subject of series [13] is HeLa. The series can be described thus: Selectivity ratio for human FXR expressed in human HeLa cells co-expressing BSEP over GAL4-tagged human VDR isoform 1 ligand binding domain (119 to 427 residues) expressed in HEK293T cells. The format is cell-based.
Series [14] addresses Peroxisome proliferator-activated receptor gamma (Homo sapiens) (UniProt P37231). Briefly: Transactivation of GAL4-tagged human PPARgamma ligand binding domain expressed in HEK293T cells at 1 uM after 12 to 14 hrs by dual-glo luciferase reporter gene assay. The format is cell-based. The following applies: HEK-293T. Summed up: as §2
Series [15] shares this target. The series can be described thus: Antagonist activity at GAL4-tagged human PPARgamma ligand binding domain expressed in HEK293T cells at 1 uM after 12 to 14 hrs by dual-glo luciferase reporter gene assay. The format is cell-based. To be noted: HEK-293T. Summed up: as §2
Series [16] has as its target Retinoic acid receptor RXR-beta (Homo sapiens) (UniProt P28702). The series can be described thus: Antagonist activity at GAL4-tagged human RXRbeta isoform 1 ligand binding domain (294 to 533 residues) expressed in HEK293T cells at 1 uM after 12 to 14 hrs by dual-glo luciferase reporter gene assay. It is filed as cell-based. To be noted: HEK-293T. Summed up: as §2

Series [17] has as its target Retinoic acid receptor RXR-gamma (Homo sapiens) (UniProt P48443). The series can be described thus: Antagonist activity at GAL4-tagged human RXRgamma ligand binding domain (229 to 463 residues) expressed in HEK293T cells at 1 uM after 12 to 14 hrs by dual-glo luciferase reporter gene assay. It is filed as cell-based. To be noted: HEK-293T. The procedure, abridged:
as §2

Series [18] concerns HeLa. Briefly: Selectivity ratio for human FXR expressed in human HeLa cells co-expressing BSEP over GAL4-tagged human RXRalpha ligand binding domain (225 to 462 residues) expressed in HEK293T cells. The format is cell-based.
Series [19] has as its target T1, Bile acid receptor (Homo sapiens). Briefly: Modulation of FXR in human HepG2 cells assessed as induction of OSTalpha mRNA expression at 10 nM by qRT-PCR analysis. The format is cell-based. The procedure, abridged: as §1
Series [20] deals with Retinoic acid receptor RXR-beta (Homo sapiens) (UniProt P28702). Briefly: Transactivation of GAL4-tagged human RXRbeta isoform 1 ligand binding domain (294 to 533 residues) expressed in HEK293T cells at 1 uM after 12 to 14 hrs by dual-glo luciferase reporter gene assay. It is filed as cell-based. The following applies: HEK-293T. The procedure, abridged: as §2
Sequence of Retinoic acid receptor RXR-beta (Homo sapiens) (P28702 whole entry, the tested form may be a part, canonical isoform): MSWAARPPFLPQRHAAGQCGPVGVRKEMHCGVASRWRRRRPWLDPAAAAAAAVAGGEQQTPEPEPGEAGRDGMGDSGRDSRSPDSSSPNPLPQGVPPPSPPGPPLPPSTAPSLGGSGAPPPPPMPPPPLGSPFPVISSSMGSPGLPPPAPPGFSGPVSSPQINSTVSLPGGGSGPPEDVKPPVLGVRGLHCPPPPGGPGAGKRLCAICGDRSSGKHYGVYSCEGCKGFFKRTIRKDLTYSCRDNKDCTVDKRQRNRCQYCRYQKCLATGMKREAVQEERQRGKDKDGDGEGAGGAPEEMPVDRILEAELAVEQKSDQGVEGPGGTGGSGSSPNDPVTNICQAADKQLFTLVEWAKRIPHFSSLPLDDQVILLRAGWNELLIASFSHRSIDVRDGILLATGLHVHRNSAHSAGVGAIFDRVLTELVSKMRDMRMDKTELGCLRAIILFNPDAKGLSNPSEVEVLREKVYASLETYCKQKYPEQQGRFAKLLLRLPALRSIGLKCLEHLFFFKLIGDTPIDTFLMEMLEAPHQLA
Series [21] relates to HeLa. The series can be described thus: Selectivity ratio for human FXR expressed in human HeLa cells co-expressing BSEP over GAL4-tagged human PPARalpha ligand binding domain expressed in HEK293T cells. It is filed as cell-based.
The target of series [22] is Nuclear receptor subfamily 1 group I member 2 (Homo sapiens, UniProt O75469). Briefly: Transactivation of GAL4-tagged human PXR isoform 1 ligand binding domain (138 to 434 residues) expressed in HEK293T cells at 1 uM after 12 to 14 hrs by dual-glo luciferase reporter gene assay. The format is cell-based. To be noted: hek-293t. Summed up: as §2
Sequence of Nuclear receptor subfamily 1 group I member 2 (O75469 whole entry, the tested form may be a part, canonical isoform): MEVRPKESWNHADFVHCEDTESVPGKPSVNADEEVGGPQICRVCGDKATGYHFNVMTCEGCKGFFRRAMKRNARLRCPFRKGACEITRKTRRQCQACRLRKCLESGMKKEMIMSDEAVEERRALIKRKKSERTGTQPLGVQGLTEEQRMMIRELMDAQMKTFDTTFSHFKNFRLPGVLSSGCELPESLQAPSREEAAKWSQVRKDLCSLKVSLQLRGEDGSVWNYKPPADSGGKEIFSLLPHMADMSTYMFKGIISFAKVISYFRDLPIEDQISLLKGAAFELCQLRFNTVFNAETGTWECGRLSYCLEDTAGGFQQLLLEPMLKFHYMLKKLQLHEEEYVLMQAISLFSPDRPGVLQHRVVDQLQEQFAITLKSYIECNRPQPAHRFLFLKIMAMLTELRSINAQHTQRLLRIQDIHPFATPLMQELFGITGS
Series [23] addresses T1, Bile acid receptor (Homo sapiens). The series can be described thus: Modulation of FXR in human HepG2 cells assessed as suppression of CYP7A1 mRNA expression at 10 nM by qRT-PCR analysis. It is filed as cell-based. The procedure, abridged: as §1
In series [24] the target is Nuclear receptor subfamily 1 group I member 3 (Homo sapiens, UniProt Q14994). The series can be described thus: Antagonist activity at GAL4-tagged human CAR isoform 6 ligand binding domain (48 to 324 residues) expressed in HEK293T cells at 1 uM after 12 to 14 hrs by dual-glo luciferase reporter gene assay. It is filed as cell-based. The following applies: hek-293t. Summed up:
as §2

Values after ≈ are worked out from the molar mass of the structure shown. Active and inactive are the calls of the source. No cut-off for these calls is given here.

Sequence of Peroxisome proliferator-activated receptor gamma (Homo sapiens) (P37231 whole entry, the tested form may be a part): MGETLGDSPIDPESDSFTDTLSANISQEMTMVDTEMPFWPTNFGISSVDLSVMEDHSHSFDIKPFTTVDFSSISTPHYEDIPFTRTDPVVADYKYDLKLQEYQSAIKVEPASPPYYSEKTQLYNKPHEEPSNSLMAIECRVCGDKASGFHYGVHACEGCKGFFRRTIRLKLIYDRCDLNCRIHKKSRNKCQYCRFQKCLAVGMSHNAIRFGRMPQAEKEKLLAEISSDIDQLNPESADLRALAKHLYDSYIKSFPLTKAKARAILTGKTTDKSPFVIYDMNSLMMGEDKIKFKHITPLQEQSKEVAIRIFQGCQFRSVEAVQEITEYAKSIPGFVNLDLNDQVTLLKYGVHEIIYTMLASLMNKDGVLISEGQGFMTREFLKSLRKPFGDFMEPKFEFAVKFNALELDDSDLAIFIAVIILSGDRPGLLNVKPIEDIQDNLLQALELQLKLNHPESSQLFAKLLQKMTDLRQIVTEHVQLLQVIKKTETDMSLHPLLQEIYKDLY
Sequence of Nuclear receptor subfamily 1 group I member 3 (Q14994 whole entry, the tested form may be a part, canonical isoform): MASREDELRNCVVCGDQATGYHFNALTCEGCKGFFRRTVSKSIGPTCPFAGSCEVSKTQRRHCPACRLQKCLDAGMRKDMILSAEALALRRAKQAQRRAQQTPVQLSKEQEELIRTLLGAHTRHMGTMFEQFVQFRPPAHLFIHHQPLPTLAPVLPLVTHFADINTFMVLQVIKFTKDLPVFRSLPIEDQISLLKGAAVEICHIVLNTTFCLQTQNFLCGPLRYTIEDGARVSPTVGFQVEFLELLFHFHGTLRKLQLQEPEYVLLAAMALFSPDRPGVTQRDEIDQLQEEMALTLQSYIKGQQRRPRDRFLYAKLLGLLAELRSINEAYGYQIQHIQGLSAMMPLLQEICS
Sequence of Vitamin D3 receptor (Homo sapiens) (P11473 whole entry, the tested form may be a part, canonical isoform): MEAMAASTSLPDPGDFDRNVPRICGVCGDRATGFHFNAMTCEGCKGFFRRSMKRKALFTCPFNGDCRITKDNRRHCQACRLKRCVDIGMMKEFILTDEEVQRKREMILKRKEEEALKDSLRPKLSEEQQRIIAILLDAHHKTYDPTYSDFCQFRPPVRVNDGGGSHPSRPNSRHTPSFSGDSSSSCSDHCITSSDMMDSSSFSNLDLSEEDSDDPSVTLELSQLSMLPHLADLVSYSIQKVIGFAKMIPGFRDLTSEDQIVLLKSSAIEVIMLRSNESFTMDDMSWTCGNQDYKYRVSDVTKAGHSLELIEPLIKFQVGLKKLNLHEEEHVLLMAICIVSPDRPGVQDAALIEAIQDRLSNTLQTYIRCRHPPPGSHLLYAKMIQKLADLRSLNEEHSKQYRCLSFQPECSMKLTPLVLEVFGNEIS
Sequence of Retinoic acid receptor RXR-gamma (Homo sapiens) (P48443 whole entry, the tested form may be a part): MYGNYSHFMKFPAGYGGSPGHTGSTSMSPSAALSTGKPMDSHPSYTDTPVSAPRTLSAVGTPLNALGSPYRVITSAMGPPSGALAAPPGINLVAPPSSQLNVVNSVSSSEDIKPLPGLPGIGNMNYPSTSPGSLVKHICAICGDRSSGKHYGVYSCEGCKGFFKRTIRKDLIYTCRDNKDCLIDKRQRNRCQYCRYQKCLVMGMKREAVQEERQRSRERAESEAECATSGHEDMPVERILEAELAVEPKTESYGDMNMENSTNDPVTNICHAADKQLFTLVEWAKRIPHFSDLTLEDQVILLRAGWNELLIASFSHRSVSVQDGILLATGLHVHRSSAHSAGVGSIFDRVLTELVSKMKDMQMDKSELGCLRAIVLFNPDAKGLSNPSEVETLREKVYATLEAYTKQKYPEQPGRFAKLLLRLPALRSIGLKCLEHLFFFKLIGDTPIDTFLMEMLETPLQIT
Sequence of Retinoic acid receptor alpha (Homo sapiens) (P10276 whole entry, the tested form may be a part): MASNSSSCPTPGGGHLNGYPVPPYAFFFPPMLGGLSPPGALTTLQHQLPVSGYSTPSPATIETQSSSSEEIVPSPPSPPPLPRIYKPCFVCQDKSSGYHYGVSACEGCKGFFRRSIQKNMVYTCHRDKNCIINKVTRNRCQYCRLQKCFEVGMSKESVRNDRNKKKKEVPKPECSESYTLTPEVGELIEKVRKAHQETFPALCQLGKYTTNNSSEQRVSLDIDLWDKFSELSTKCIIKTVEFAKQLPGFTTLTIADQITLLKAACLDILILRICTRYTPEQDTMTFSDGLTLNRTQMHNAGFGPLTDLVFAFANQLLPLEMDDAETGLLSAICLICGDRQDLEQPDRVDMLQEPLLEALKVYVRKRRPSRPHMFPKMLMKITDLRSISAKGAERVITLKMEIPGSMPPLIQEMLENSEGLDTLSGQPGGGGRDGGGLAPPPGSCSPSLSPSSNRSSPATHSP
Sequence of Peroxisome proliferator-activated receptor delta (Homo sapiens) (Q03181 whole entry, the tested form may be a part): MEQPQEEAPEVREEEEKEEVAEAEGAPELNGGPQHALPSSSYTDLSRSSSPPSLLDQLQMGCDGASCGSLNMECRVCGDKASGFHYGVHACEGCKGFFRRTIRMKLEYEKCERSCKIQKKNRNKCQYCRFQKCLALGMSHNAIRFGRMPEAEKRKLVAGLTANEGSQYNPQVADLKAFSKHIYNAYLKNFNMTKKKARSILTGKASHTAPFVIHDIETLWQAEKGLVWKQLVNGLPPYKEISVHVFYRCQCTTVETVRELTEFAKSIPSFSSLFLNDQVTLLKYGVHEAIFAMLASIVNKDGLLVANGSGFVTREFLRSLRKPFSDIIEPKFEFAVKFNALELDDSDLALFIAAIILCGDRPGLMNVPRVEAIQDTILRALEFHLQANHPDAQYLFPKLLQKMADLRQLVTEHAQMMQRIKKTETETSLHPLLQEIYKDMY
Sequence of Retinoic acid receptor RXR-alpha (Homo sapiens) (P19793 whole entry, the tested form may be a part): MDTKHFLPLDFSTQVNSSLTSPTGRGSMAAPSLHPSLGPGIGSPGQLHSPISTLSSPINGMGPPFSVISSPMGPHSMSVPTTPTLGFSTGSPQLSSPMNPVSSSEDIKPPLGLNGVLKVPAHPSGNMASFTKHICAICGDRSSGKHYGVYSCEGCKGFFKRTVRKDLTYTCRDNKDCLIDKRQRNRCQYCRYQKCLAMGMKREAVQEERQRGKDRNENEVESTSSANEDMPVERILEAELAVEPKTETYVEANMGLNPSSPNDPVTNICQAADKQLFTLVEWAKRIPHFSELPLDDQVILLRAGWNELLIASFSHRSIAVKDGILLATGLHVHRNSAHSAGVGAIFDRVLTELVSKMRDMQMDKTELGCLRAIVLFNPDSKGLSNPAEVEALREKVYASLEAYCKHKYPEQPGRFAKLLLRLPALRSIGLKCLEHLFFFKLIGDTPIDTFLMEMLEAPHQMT

As for `COc1ccc(CNc2c(-c3cc(Cl)ccn3)nc3ccc(Cl)cn23)cc1`, the Selectivity ratio in series [1], in [3], in series [4], in series [9], in [13] and in series [18] was 3000 in each case. Moreover, the Selectivity ratio in series [21] was found to be 3000. Moreover, the outcome in series [2], in series [10], in series [19] and in series [23] was Active. In addition, in [5], the solubility amounted to 0.0637 µg/mL (≈ 0.16 µM). For the same compound, the outcome in series [6], in series [12], in series [14] and in series [20] was inactive. Also, the inhibition entry in [7], in [8], in [11], in series [15], in series [16] and in series [17] was “inactive” in each case. For the same compound, in series [22], the Activity result is listed as “Not Active”. Moreover, in series [24], the “inhibition (INH)” value is “Not Active”.

As a reminder, the solubility is the concentration that dissolves in the medium under given conditions.
